The results in this text go back to ChEMBL document CHEMBL3763045, “Design, Synthesis, and Pharmacological Evaluation of Novel N-Acylhydrazone Derivatives as Potent Histone Deacetylase 6/8 Dual Inhibitors” (J Med Chem, 2016).

Activity calls are given as the source filed them. The rule behind the calls is not given here.

The nature of series [1]: Aqueous solubility of the compound in buffer at pH 7.4 after 24 hrs by spectrophotometric method. The format is physicochemical. In short, it runs like this: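 Water solubility in pH 7.4 buffer, measured spectrophotometrically by the method of Schneider and coworkers.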
Series [2] can be described thus: Chemical stability of compound in phosphate dibasic buffer assessed as compound degradation at pH 7.4 by HPLC-PDA analysis. The format is physicochemical. The settings on record: read-out: Drug degradation. A digest of the protocol:
(§1)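 Compounds stirred in pH 7.4 or pH 2 buffer at 37 °C for 240 min; percentage of compound recovered followed over time (30 min and 4 h points). Triplicate runs, values averaged.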

For series [3], the target named is T1, Protein deacetylase HDAC6 (Homo sapiens, UniProt Q9UBN7).
T1 sequence (Q9UBN7 whole entry): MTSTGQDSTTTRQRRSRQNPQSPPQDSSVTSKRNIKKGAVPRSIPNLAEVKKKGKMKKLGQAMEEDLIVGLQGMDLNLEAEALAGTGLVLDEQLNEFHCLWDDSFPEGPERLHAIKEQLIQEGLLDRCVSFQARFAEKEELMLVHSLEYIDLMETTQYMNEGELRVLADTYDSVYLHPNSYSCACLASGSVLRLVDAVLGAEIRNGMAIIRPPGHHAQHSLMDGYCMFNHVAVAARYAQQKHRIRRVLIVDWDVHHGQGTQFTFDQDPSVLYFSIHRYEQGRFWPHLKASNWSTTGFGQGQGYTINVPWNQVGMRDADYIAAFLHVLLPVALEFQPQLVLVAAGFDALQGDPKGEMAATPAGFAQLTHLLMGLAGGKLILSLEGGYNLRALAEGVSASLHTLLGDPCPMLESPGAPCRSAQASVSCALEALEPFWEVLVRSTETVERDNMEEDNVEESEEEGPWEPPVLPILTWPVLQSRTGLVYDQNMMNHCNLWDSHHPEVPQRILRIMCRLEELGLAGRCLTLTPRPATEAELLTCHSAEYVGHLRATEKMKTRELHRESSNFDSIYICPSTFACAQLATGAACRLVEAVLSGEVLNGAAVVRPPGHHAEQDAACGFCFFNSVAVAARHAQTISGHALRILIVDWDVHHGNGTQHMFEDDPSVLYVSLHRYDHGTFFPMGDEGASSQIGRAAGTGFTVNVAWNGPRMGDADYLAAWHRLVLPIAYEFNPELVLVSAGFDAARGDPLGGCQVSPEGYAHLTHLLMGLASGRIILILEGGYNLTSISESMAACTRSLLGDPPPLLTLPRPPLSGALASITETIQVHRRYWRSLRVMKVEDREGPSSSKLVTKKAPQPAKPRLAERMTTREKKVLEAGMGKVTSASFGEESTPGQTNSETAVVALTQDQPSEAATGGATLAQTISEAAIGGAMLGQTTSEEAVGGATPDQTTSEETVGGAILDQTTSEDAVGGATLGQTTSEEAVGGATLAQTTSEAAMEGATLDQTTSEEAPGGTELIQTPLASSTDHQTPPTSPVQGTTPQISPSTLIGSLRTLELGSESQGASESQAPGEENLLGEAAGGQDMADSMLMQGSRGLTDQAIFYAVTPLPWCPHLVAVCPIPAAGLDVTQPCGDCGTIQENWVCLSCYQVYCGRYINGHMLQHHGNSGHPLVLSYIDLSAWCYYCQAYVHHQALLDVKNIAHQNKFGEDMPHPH
Description: Inhibition of recombinant human HDAC6 by fluorimetry.

The nature of series [4]: Chemical stability of the compound in acidic buffer assessed as compound recovery at pH 2 after 4 hrs by HPLC-PDA analysis. The format is physicochemical. The settings on record: acidic buffer, pH 2; read-out: Drug recovery. In short, it runs like this:
as §1

Series [5] deals with HepG2. Description: Antiproliferative activity against human HepG2 cells assessed as reduction in cell viability after 48 hrs by MTS assay. The settings on record: HepG2, 48 h. Type of series: functional, cell-based.
The target in series [6] is Histone deacetylase (Rattus norvegicus) (UniProt Q6P6W3+Q99P99+Q99P96+Q4QQW4+Q99P97+Q5RJZ2+B1WBY8). Description: Inhibition of HDAC in rat liver at 1 uM by fluorimetry. In short, it runs like this:
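Rat liver HDAC preparation, non-selective enzyme assay, test compounds at 1 µM; % inhibition is the mean of two experiments.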

Series [7] deals with T2, Protein deacetylase HDAC6 (Homo sapiens) (UniProt Q9UBN7).
T2 sequence (whole entry): T1 sequence (Q9UBN7 whole entry)
Put plainly: Inhibition of HDAC6 in human Calu1 cells assessed as induction of tubulin acetylation at 27 to 54 nM after 24 hrs by Western blotting analysis. The settings on record: Calu-1. Type of series: cell-based. In short, it runs like this: (§2)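 Calu-1 and A549 cells treated 24 h, acetylated tubulin detected by western blot with GAPDH as loading control. DMSO vehicle control; one representative of three independent experiments.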

The next series concerns HT-144. Description: Antiproliferative activity against human HT144 cells assessed as reduction in cell viability at 40 uM after 48 hrs by MTS assay. Type of series: functional, cell-based.
A further series deals with Histone deacetylase 1 (Homo sapiens, UniProt Q13547). Put plainly: Inhibition of recombinant human HDAC1 by fluorimetry.
Sequence of Histone deacetylase 1 (Q13547 whole entry): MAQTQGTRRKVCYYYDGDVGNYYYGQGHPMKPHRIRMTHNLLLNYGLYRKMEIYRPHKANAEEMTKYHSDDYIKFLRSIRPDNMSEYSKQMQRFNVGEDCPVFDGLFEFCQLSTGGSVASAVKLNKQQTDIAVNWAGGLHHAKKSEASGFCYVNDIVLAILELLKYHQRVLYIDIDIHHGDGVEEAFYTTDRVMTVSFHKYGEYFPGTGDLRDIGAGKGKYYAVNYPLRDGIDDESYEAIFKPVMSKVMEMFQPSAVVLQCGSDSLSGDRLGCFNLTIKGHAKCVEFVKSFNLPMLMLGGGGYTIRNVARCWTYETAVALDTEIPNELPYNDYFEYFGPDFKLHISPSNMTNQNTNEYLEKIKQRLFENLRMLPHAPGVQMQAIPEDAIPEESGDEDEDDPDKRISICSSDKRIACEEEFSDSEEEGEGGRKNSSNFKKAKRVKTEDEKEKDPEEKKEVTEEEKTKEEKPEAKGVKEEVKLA
The next series has as its target Histone deacetylase. Put plainly: Inhibition of HDAC in rat liver by fluorimetry. A digest of the protocol:
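Rat liver HDAC IC50 from a six-point enzyme assay, three-fold serial dilution starting at 3 µM or 1 µM depending on compound; mean of two experiments ± SD.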

A short description of series [8]: Lipophilicity, logD of the compound at pH 7.4 after 4 hrs. The settings on record: buffer. Type of series: physicochemical.
Series [9] concerns HepG2. Put plainly: Antiproliferative activity against human HepG2 cells assessed as reduction in cell viability at 40 uM after 48 hrs by MTS assay. The format is functional, cell-based.
In a further series the target is Histone deacetylase 2 (Homo sapiens, UniProt Q92769). Put plainly: Inhibition of recombinant human HDAC2 by fluorimetry.
Sequence of Histone deacetylase 2 (Q92769 whole entry): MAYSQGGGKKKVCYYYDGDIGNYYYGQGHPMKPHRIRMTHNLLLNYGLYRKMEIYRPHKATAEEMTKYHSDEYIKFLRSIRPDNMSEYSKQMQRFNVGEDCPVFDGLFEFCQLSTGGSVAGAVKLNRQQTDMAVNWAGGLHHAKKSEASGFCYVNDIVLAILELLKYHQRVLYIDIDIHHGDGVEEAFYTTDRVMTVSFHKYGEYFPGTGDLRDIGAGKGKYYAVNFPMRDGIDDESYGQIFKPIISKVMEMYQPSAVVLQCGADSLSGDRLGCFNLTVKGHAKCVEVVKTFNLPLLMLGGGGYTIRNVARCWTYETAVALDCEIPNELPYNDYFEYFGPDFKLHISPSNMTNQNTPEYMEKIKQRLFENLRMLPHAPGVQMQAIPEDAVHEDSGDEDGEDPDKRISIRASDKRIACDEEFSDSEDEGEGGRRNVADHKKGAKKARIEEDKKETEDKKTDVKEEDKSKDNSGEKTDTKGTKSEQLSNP
The target of series [10] is T2, Protein deacetylase HDAC6 (Homo sapiens). Description: Inhibition of HDAC6 in human A549 cells assessed as induction of tubulin acetylation at 27 to 54 nM after 24 hrs by Western blotting analysis. Type of series: cell-based. In short, it runs like this: as §2
A further series deals with T3, Histone deacetylase 8 (Homo sapiens, UniProt Q9BY41).
T3 sequence (Q9BY41 whole entry): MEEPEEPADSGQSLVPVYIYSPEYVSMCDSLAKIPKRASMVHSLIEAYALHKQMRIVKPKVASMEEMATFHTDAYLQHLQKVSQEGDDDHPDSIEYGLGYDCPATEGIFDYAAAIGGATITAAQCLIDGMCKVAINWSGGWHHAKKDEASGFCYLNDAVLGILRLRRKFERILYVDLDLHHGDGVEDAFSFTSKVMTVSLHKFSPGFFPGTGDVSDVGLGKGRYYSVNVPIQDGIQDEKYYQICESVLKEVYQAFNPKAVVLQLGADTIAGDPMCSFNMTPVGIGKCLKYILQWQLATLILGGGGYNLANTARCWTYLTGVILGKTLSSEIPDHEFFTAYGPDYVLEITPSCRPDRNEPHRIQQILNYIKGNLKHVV
Description: Inhibition of recombinant human HDAC8 by fluorimetry.

Series [11] can be described thus: Antiproliferative activity against human HT144 cells assessed as reduction in cell viability after 48 hrs by MTS assay. The settings on record: HT-144, 48 h. The format is functional, cell-based.
A further series concerns Calu-1. Put plainly: Inhibition of cell migration in human Calu1 cells at 27 and 54 nM after 48 hrs by scratch test. The format is functional, cell-based. In short, it runs like this: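 Calu-1 migration by scratch test after 48 h treatment. DMSO vehicle control; one representative of three independent experiments.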
In a further series the test system is MCF7. Description: Antiproliferative activity against human MCF7 cells assessed as reduction in cell viability at 40 uM after 48 hrs by MTS assay. The format is functional, cell-based. In short, it runs like this:
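MCF-7 cells exposed at 40 µM for 48 h, viability by MTS; ANOVA with Tukey's post-test against control.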

Series [12] in a line: Chemical stability of the compound in acidic buffer assessed as compound hydrolysis at pH 2 measured for 240 mins by HPLC-PDA analysis. The format is physicochemical. The settings on record: pH 2, 4 h. In short, it runs like this:
as §1

A short description of series [13]: Ionization constant, pKa of the compound in buffer measured over 3 hrs by UV spectrometry. The format is physicochemical.

In series [1], `CN(/N=C/c1ccc(C(=O)NO)cc1)C(=O)c1ccc(N(C)C)cc1` registered a solubility at 24 h above 64 µM. Moreover, the degraded in series [2] was above 15%. For the same molecule, the half-maximal inhibitory concentration (IC50) in series [3] was 27 nM; in the series on HepG2 [5], 24.1 µM; on Histone deacetylase 1, above 3 µM; at Histone deacetylase, 0.018 µM; at Histone deacetylase 2 it was above 3 µM; on Histone deacetylase 8 it was 130 nM. Moreover, in series [11], the concentration for half-maximal inhibition (IC50) came to 36.1 µM. For the same molecule, in series [4], the remaining at 4 h is 70%. Moreover, the inhibition in series [6] worked out at 90.4%. The inhibition result (in series [7]; in series [10]; in the series with Calu-1) was “Active” each time. Moreover, the outcome in the series on HT-144, in the series on HepG2 [9] and with MCF7 was Active. Also, the logD at 4 h in series [8] turned out to be 0.98. In series [12], the Stability entry is listed as “Unstable”. The pKa at 3 h in series [13] came out at 8.1.
